In ChEMBL document CHEMBL4513216, “Probing the Open Global Health Chemical Diversity Library for Multistage-Active Starting Points for Next-Generation Antimalarials” (ACS Infect Dis, 2020):

Experiment: Toxicity liver stage against HepG2, at 10uM
Assay type: cell-based
Parameters: test concentration 10 uM, cell line HepG2-A16-CD81EGFP
Conditions: human, HepG2-A16-CD81EGFP cells; read-out: INHIBITION
How it was run: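 Uninfected HepG2-A16-CD81EGFP cells, 3 × 10^3 per well, 1536-well, plated on prespotted compound at 10 μM final, parasite-free screening media added to match infected plates; puromycin 10 μM positive, DMSO 0.5% negative; run in parallel with 48 h PbLuc assay at 37 °C, 5% CO2; viability by CellTiter-Glo luminescence, normalized to controls.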

SMILES	cytotoxicity at 10 µM
COc1ccc2nc(C[C@@H]3C[C@@H](C(C)C)[C@H](CN)C=C3C)[nH]c2n1	3.38%
COCc1ccc(CN[C@H]2C[C@@H](Cc3cc(CCO)on3)C2(C)C)o1	-1.68%
COCCNC(=O)Cn1ccc2cccc(OC)c21	-45.8%
Cc1ccc(NC(=O)Cn2ncc(SCC(N)=O)c(Cl)c2=O)cc1	-16.9%
CCOc1ccc(S(=O)(=O)NCCc2ccc(N(C)C)cc2)cc1F	-3.56%
CN1CCCC(C(=O)N2CCC(Oc3ncccn3)CC2)C1 (centres undefined)	-5.2%
COc1cc(C(=O)N2CCO[C@H]3[C@H](OCC4CC4)CC[C@@H]32)ccc1F	9.32%
CC(C)N1CCc2ncn(C(C)C)c2C1C(=O)NCCN1CCCC1 (centres undefined)	3.11%
CCOc1ncnc2c1CCN(S(=O)(=O)CC)CC2	3.79%
Cc1ccc(N2Cc3c(CN(C)C)nn(C)c3C2)nn1	2.47%
c1ccc(-c2nnc3sc(CCN4CCCCCC4)nn23)cc1	1.11%
Cc1cccc(NC(=O)c2nn(C3CCS(=O)(=O)C3)c3c2CCCC3)n1 (centres undefined)	10.5%
O=c1[nH]c2ccccc2c2c1CCO2	6.9%
CN1CCN(C(=O)c2ccc(Cn3cc(Br)cn3)cc2)CC1	-3.7%
O=C(c1c(F)cccc1F)N1CCOCC1	5.33%
Cc1nn(C)c2cn(CC(=O)N3CCN(c4ccccc4)CC3)nc12	6.94%
CCN1CCCC(O)(CNCc2ccccc2F)C1 (centres undefined)	-5.66%
Cn1ncc(C(=O)N2CCN(CCS(C)(=O)=O)CC2)c1Cl	4.33%
Nc1nccc(C2CCN(c3cnccn3)C2)n1 (centres undefined)	1.43%
Cc1nc(NC2CCOCC2)cc(C2CCN2S(C)(=O)=O)n1 (centres undefined)	2.31%
CC(C)S(=O)(=O)N1C[C@@H](O)[C@H](N(C)Cc2ccc(F)cc2)C1	2.51%
Cc1noc(C)c1CCC(=O)NCC1(O)CCCN(c2ccccn2)C1 (centres undefined)	-3.95%
Cc1cc(N2CCC(Cc3ncccn3)C2)ncn1 (centres undefined)	0.146%

SMILES	cytotoxicity at 10 µM
Cc1ccc(-c2nnc(CNC(=O)c3cccnc3)o2)cn1	-2.72%
Cc1noc(C)c1C(=O)N1CCCCC1c1cc(C)n2ccnc2n1 (centres undefined)	15.8%
NCCn1nc(C2CCN(C(=O)Cc3ccccc3)C2)c2nccnc21 (centres undefined)	-15.9%
CN1CC(c2cc(O)nc(NCc3ccccc3Cl)n2)CC1=O (centres undefined)	-20.2%
CNC(=O)C1(c2cnccn2)CCCN1C(=O)c1ccccc1C (centres undefined)	-16.5%
Cc1noc(C2CCCN2C(=O)C2CCC2)n1 (centres undefined)	-12.4%
CNc1cncc(C2CCCN2C(=O)c2ccc3c(c2)OCCO3)n1 (centres undefined)	-2.97%
Cc1cc(C(=O)NCC(F)(F)F)c2c(C3CCCN3)noc2n1 (centres undefined)	6%
COc1ccc(N(C)C(=O)C2CN(C)CCO2)cc1F (centres undefined)	-41.8%
CNC(=O)NCC(=O)Nc1ccccc1N1CCc2ccccc21	2.46%
CCc1ccsc1C(=O)NC(C#N)CC (centres undefined)	3.15%
O=S(=O)(Cc1nc(C2CC2)no1)c1ccccc1F	8.11%
CCCOc1ccc2c(c1)OCC(C(=O)NC(C)Cn1cccn1)=C2 (centres undefined)	4.46%
Cc1cc(CSCc2ccccn2)on1	7.69%
CC(C)COc1ccccc1C(N)CC(C)C (centres undefined)	-5.27%
CSc1ccccc1NC(=O)CCN1CCC(C(=O)N(C)C)CC1	6.47%
O=C(c1cc(-n2cccn2)ccn1)N1CCOc2ncccc21	-0.554%
N#Cc1c(Cl)nsc1NCc1ccc(N2CCC(CO)CC2)cc1	-4.73%
CC(=O)NCCCSC1CCCN(c2ccccc2F)C1=O (centres undefined)	-0.906%
CC(C)(C)c1cc(NC(=O)C2COCCO2)n(-c2ccccn2)n1 (centres undefined)	-3.49%
CN(c1cccc2ccccc12)S(=O)(=O)c1cc(C(=O)O)cs1	-2.88%
CC(c1ccc(Cl)cc1)N1CCN(CCCS(N)(=O)=O)CC1 (centres undefined)	-1.44%
O=C(NCCNc1ncccn1)c1cnc(-c2ccccc2)nc1	12.1%

SMILES	cytotoxicity at 10 µM
COc1ccc(C(CNC(=O)c2cnc(C)cn2)N2CCOCC2)cc1 (centres undefined)	3.04%
Cc1ccc(S(=O)(=O)NCC(C)C#N)cc1Br (centres undefined)	0.727%
NS(=O)(=O)c1cc(C(=O)N2CCCCC2)cs1	-0.174%
CN(C)C(=O)c1ccc(OC2CCOCC2)cc1	-2%
CCOC1CCCN(C(=O)c2[nH]nc(C(C)C)c2Br)C1 (centres undefined)	-6.78%
CCCc1noc(CNc2cc(C[S+](C)[O-])ccc2Cl)n1 (centres undefined)	-5.18%
NC(=O)C1=NC2=NS(=O)(=O)c3ccccc3N2N1Cc1ccccc1Cl	-10.9%
COCC1CCN(CCCc2cn[nH]c2)CC1	11.3%
COC(=O)c1sccc1CN1CCN(C(=O)c2ccc(C)o2)CC1	2.37%
CN(CC(F)(F)F)C(=O)CNC(=O)N1CCC(N2CCCC2)C1 (centres undefined)	3.72%
Cc1nn(C)c(N2CCOCC2)c1CNC1CCCCNC1=O (centres undefined)	5.84%
CCN(CC1CCOC1)C(=O)c1cn2ccc(C)cc2n1 (centres undefined)	1%
CCN(CC1CCOC1)C(=O)c1ccn(-c2cc(C)ccc2OC)n1 (centres undefined)	6.16%
CCN(CC)S(=O)(=O)c1ccc(CNc2cc(C)nc(C)n2)cc1	-5.83%
CCN(CC)c1ncc(CNCC2CCCn3ccnc32)s1 (centres undefined)	-29.9%
COCC(=O)N1CCN(C(=O)CCc2ccsc2)CC1	-17%
CN1CCN(Cc2ccccc2CNC(=O)c2ccc(Br)cc2F)CC1	4.65%
CCC(CC)c1cc(CNC(=O)N2CCOC(C)C2)on1 (centres undefined)	0.433%
O=S(=O)(C1CC1)N1CCCn2nnc(Cn3cccc3)c2C1	9.39%
COc1ccc(CN(C)c2ccc(-c3nccn3C)nn2)cc1OC	-3.32%
CCCC(CNc1cc(C(C)C)nc2ccnn12)N(C)C (centres undefined)	5.6%
Cc1cnccc1Cn1ccnc1C1CCOC1 (centres undefined)	-2.53%
CC(C)[C@@H]1CN(C(=O)c2ccsc2)C[C@H]1C(=O)O	12.8%

SMILES	cytotoxicity at 10 µM
Cc1noc(C)c1CCN1CCCC1c1nc2cc(F)ccc2[nH]1 (centres undefined)	9.3%
Cc1cc(N2CCC(n3cc(CN4CCSCC4)nn3)CC2)ccn1	-12.5%
CN(Cc1cnn(C)c1)Cc1nc(CCc2ccccc2)no1	-26.1%
NC(=O)c1csc(N2CCN(Cc3cccc4nsnc34)CC2)n1	0.5%
Cc1cc2cccc(C(=O)N3CCOC4(CNCCOC4)C3)c2o1 (centres undefined)	-2.21%
O=C(CCCNCc1ccccc1)N1CCCn2cncc2C1	-3.32%
O=C(O)C1(n2ccnc2)CCN(Cc2cc3ccccc3o2)CC1	-6.34%
O=S1(=O)C[C@@H]2[C@H](C1)N(Cc1cc(Cl)cc(Cl)c1)CCN2CCO	0.303%
O=C(O)c1ccnc(-c2ccnc(NCCc3nc4c(s3)CCC4)n2)c1	-4.23%
CCC(C(=O)NC1(CN2CCOCC2)CCCC1)n1cccn1 (centres undefined)	4.52%
OC1(CNCCCN2CCc3ccccc32)CCNC1 (centres undefined)	11.5%
Cc1cc(N2C[C@H](NC(=O)C3(C#N)CCOCC3)[C@@H](C(C)C)C2)ccn1	-4.1%
CCCC(Nc1nc(COCC)nc2c1CCNCC2)c1nccn1C (centres undefined)	-10.3%
CCS(=O)(=O)CCNC(=O)[C@@]12CNC[C@@H]1CN(C1CCCC1)C2	-20.3%
CCCc1nc(CN2CCCCC2Cn2cncn2)cs1 (centres undefined)	-5.61%
Cc1nc2cc(O)nn2c(C)c1CCC(=O)NCCc1nccn1C	-0.84%
Cc1cccc(OCCN2CCN(Cc3noc(C)n3)CC2)c1	-8.78%
CS(=O)(=O)NCC1CCCCN1C(=O)c1cccc(C(F)(F)F)c1 (centres undefined)	-2.02%
CCCC1CCCN(C(=O)CCn2cccn2)CC1 (centres undefined)	-9.48%
CCn1ccnc1CN1CCN(C(C)C(=O)N2CCCCCC2)CC1 (centres undefined)	-7.01%
CS(=O)(=O)NC(=O)c1nnn(-c2cccc(F)c2)c1C1CC1	-3.9%
Cc1cnn(CC2CN(Cc3nnc(C(C)C)o3)CCO2)c1 (centres undefined)	-2.55%
Cc1cc(NC(=O)N(CCO)Cc2ccsc2)no1	-5.57%

SMILES	cytotoxicity at 10 µM
O=C(CSc1ccc(Br)cc1)NS(=O)(=O)c1ccc2c(c1)OCCO2	-5.51%
CCNC(c1cccnc1)c1ccc(F)cc1F (centres undefined)	-2.34%
CNc1nc(CNC(=O)Nc2cccc(F)c2)cs1	-5.45%
CC(C)(C)n1cc(C(=O)N2CCN(Cc3ccsc3)CC2)cn1	-5.79%
CCn1cnnc1CNC(=O)NC(C)c1cccs1 (centres undefined)	-4.92%
CCOc1ncccc1NC(=O)NC1CCCN(c2ncccn2)C1 (centres undefined)	-10.6%
CN1CCCC1c1cc2cccnc2n1Cc1ccc(F)cc1 (centres undefined)	5.44%
O=C(NCc1ccc(F)cc1)N1CCN(CC(O)C2CC2)CC1 (centres undefined)	8.88%
O=C(NCC1CCC2(CCNCC2)O1)C1CC1 (centres undefined)	-5.01%
Cc1ccc(CN(CCCN2CCOCC2)Cc2cncn2C)o1	-40.3%
COc1ncc(CN(CCCN2CCOCC2)Cc2ccc(C)o2)cn1	-33%
CCN1CCn2c(C)cnc2C12CCN(C(=O)Cc1ccccc1)CC2	4.59%
Cc1occc1C(=O)N1CCO[C@H]2[C@@H](Oc3ccccn3)CC[C@@H]21	2.37%
CN1CCN(Cc2cnc3n2CCN(Cc2cccs2)C3)CC1	-3.24%
CN(C)C(=O)c1n[nH]c2c1CN(CC1CCC1)C2	-2.22%
Cc1noc(C)c1CN1CCC2(CC1)CC(Oc1cccnc1)C2	23.2%
CN(C)C(=O)CN1CC[C@H]2CN(C3CCOCC3)C[C@@H]2C1=O	-3.84%
CCOC1COC2(CCN(Cc3ccc(C)c(C)c3)CC2)C1 (centres undefined)	-11.2%
COc1ccc(CNC(Cc2cccs2)c2nc(C)c(C)s2)cc1OC (centres undefined)	-3.32%
CN1C(=O)C2(CCN(CC3CC3)CC2)c2ccccc21	3.16%
Cc1cnc(CN2C[C@H]3CC(Oc4ccccc4)C[C@H]3C2)cn1 (some centres undefined)	-24.3%
CN1CCN(C(=O)N2C[C@@H]3CC[C@H]2CN(Cc2ccccc2)C3)CC1	-7.71%
